Laboratory results reported in ChEMBL document CHEMBL4513216, “Probing the Open Global Health Chemical Diversity Library for Multistage-Active Starting Points for Next-Generation Antimalarials” (ACS Infect Dis, 2020).

Experiment: Toxicity liver stage against HepG2, at 10uM
Assay type: cell-based
Parameters: test concentration 10 uM, cell line HepG2-A16-CD81EGFP
Conditions: human, HepG2-A16-CD81EGFP cells; read-out: INHIBITION
Method in brief: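 Uninfected HepG2-A16-CD81EGFP cells, 3 × 10^3 per well, 1536-well, plated on prespotted compound at 10 μM final, parasite-free screening media added to match infected plates; puromycin 10 μM positive, DMSO 0.5% negative; run in parallel with 48 h PbLuc assay at 37 °C, 5% CO2; viability by CellTiter-Glo luminescence, normalized to controls.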

Row | Compound | cytotoxicity at 10 µM
1 | COc1cccc(CNC(=O)CCNS(=O)(=O)c2ccc(C)cc2)c1 | -137%
2 | O=C(NC[C@H]1OC[C@@H](NCc2ccccn2)[C@@H]1O)N1CCOCC1 | 0.15%
3 | COC(=O)CC(c1ccc(O)c(Cl)c1)c1oc(C)cc(=O)c1O (stereo unspecified) | -8.59%
4 | O=c1nc(SCc2ccncc2)c2c(n1CCO)CCC2 | 6.9%
5 | O=C(c1cn(-c2cc(N3CCSCC3)ncn2)cn1)N1CCOCC1 | 14.9%
6 | COCCN(Cc1ccoc1)S(=O)(=O)c1ccc(F)c(Cl)c1 | -7.93%
7 | CCC(CC)C(=O)N1CCOC2(CNC2)C1 | -0.184%
8 | Cc1ccccc1N1CC2(CCN(S(=O)(=O)c3ccccc3)C2)CC1=O (stereo unspecified) | 6.24%
9 | O=C(c1n[nH]c2c1CCN(Cc1nccs1)C2)N1CCOCC1 | -144%
10 | Cc1ccc2c(n1)N(CCn1cccn1)CCN(C(=O)NC(C)C)C2 | 13.3%
11 | COCCn1cc2c(n1)C(CNS(C)(=O)=O)OCC2 (stereo unspecified) | 0.763%
12 | CC(C)CCC(=O)N1CC[C@@H]2[C@H](CC1)N(S(C)(=O)=O)CCS2(=O)=O | 3.7%
13 | CCS(=O)(=O)N1CCC2(CC(=O)N(c3ccc4c(c3)OCO4)C2)C1 (stereo unspecified) | 9.17%
14 | Cc1noc([C@H]2C[C@H]3OCC[C@H]3N(S(C)(=O)=O)C2)n1 | -115%
15 | COC[C@@]12CCO[C@@H]1CCN(C(=O)c1ccc(F)c(F)c1)C2 | -2.59%
16 | O=c1cc(Cn2ccnc2)nc2n1CCCN(Cc1ccncc1)C2 | -0.559%
17 | CC1CCc2nc(O)c(C(=O)NCc3ccncc3)cc2C1 (stereo unspecified) | -1.37%
18 | CCOc1ccc(CNCCCn2ccnc2)cc1Br | -6.81%
19 | O=c1nc(CNc2ccccc2)[nH]n1Cc1ccccc1 | 4.13%
20 | O=C(Cn1ccc2ccc(Br)cc21)NCc1ccc(C(=O)O)cc1 | 6.46%
21 | CC(C)Oc1ccccc1C1CC(=O)Nc2c1cnn2C (stereo unspecified) | 2.09%
22 | CCOCC1CN(Cc2ccoc2)Cc2ncn(CC3CC3)c21 (stereo unspecified) | -14.5%
23 | COCC(=O)N1Cc2cn(C)nc2C(COc2cccnc2)C1 (stereo unspecified) | -11%

Row | Compound | cytotoxicity at 10 µM
24 | CCOc1cc(C(=O)n2cccn2)cc(OCC)c1OCC | 2.83%
25 | CCCN(c1ccccc1C(=O)O)S(=O)(=O)c1cccc2cccnc12 | -3.89%
26 | CCC(Oc1ccccc1)c1nn2c(CN(CC)CC)nnc2s1 (stereo unspecified) | 4.91%
27 | Cn1cc(CN2CCc3nc4sccc4c(=O)n3CC2)cn1 | -2.19%
28 | CCOc1ccc(N(CCC#N)C(=O)c2ccc(OC)nc2)cc1 | 2.52%
29 | Cc1ccc(C)c(SCC(=O)Nc2cccc(C(=O)N(C)C)n2)c1 | -9.9%
30 | Cc1cc(F)cc(NC(=O)N(C)CC(C)(CO)CO)c1 | -1.44%
31 | CC(NC(=O)c1ccoc1)C(=O)N(C)Cc1ccsc1 (stereo unspecified) | -1.77%
32 | Cc1c(C(=O)N2CCC2(C)C)nnn1-c1cccc2cnccc12 | -2.15%
33 | c1cc(CCn2ccc(NC3CCSCC3)n2)ccn1 | 5.55%
34 | COC(=O)CCCN(C)C(c1cccnc1)c1ccc(F)cc1F (stereo unspecified) | -0.665%
35 | Cc1ccc(CC(NC(=O)CCS(C)(=O)=O)c2ccccn2)cc1 (stereo unspecified) | -11%
36 | CC(Nc1ccc(Br)cc1)c1nc(C2CC2)no1 (stereo unspecified) | 6.27%
37 | Cc1nnc(CN(Cc2cccc3c2OCO3)CC2CCCO2)n1C (stereo unspecified) | 3.93%
38 | CC(Oc1ccc(OCc2ncc(C(C)C)o2)cc1)C(N)=O (stereo unspecified) | -10.4%
39 | O=C(CN1CC(n2cccn2)C1)NCC1(c2ccccc2)CCC1 | -3.14%
40 | CC(=O)NCCOc1c(C)cccc1C | -2.33%
41 | CN(C)c1ncccc1CNC(=O)N1CCN(C)c2ccccc2C1 | 4.72%
42 | COc1c(CNCc2ccc(N3CCOCC3)nc2)c(C)nn1C | 9.5%
43 | CCc1nnc(SC2CCCN(c3cnn(C)c3)C2=O)n1C (stereo unspecified) | 2.68%
44 | O=C(Cn1cc(I)cn1)N1CCOCC1 | -10.2%
45 | Cc1cn(CC(=O)NCC(=O)NC2CC2)c2ccccc12 | -0.966%
46 | O=C(CSc1ccc2c(c1)OCCO2)NS(=O)(=O)c1ccccc1Cl | -4.46%

Row | Compound | cytotoxicity at 10 µM
47 | COCC(NC(=O)c1ccco1)c1cccc(C(F)(F)F)c1 (stereo unspecified) | -3.96%
48 | CCCN(C)c1ccc(C(=O)Nc2c(C)nn(C(C)C)c2C)cc1 | -2.84%
49 | CN(CCN1CCOCC1)C(=O)CCCOCCc1ccccc1 | -1.28%
50 | CC1CN(C)c2ccccc2CN1C(=O)c1ccncc1F (stereo unspecified) | -16.9%
51 | CCN(CCS(=O)(=O)CC)CC1CCCO1 (stereo unspecified) | -0.157%
52 | CN(CCNC(=O)N1CCCC1)C(=O)OC(C)(C)C | 3.97%
53 | CCOc1ccc(C#N)cc1NC(=O)N1CCC(n2cncn2)CC1 | 20.3%
54 | CCOCCCNC(=O)NC(C)c1ccc(-n2cncn2)cc1 (stereo unspecified) | 3.31%
55 | Cn1ncc2cnn(CC(O)COCc3ccccc3Cl)c2c1=O (stereo unspecified) | 3.8%
56 | O=C(CCCc1ccccn1)N1CCOc2ccc(F)cc21 | 9.81%
57 | CC1CN(Cc2ccccc2)CCCN1CCCS(C)(=O)=O (stereo unspecified) | 5.27%
58 | CCOC(=O)C(C)Nc1ccc(CCN2CCOCC2)cc1 (stereo unspecified) | -2.2%
59 | CNC(=O)C(C)CN(C)C(=O)Nc1cc(-n2cccc2)ccc1F (stereo unspecified) | -5.28%
60 | CC1CCN(CCNC(=O)C2CCN(S(N)(=O)=O)CC2)CC1 | 17.9%
61 | Cc1nccn1-c1cc(CNC(=O)C(C)(C)C)ccn1 | -11.9%
62 | COCCN1CCc2ncnc(NC3CC3)c2CC1 | 5.62%
63 | COCC(=O)N1Cc2nccn2CC(CN(C)Cc2cccnc2)C1 (stereo unspecified) | -76.2%
64 | C[C@H](NS(C)(=O)=O)C(=O)NCc1cc(-c2ccco2)n(CC(F)(F)F)n1 | -13%
65 | CNS(=O)(=O)CCN1CC(c2ccccc2)(c2ccccc2)CCC1=O | -7.91%
66 | COc1ncc(CN2CCOC(Cc3cccc4ccccc34)C2)cn1 (stereo unspecified) | -3.94%
67 | Cc1nc(C)c(CC(=O)N2CCCN(CC3CC3)C(C(C)C)C2)c(=O)[nH]1 (stereo unspecified) | -153%
68 | c1ccc(CCc2n[nH]c(C3CCC3)n2)cc1 | -3.58%
69 | Cc1cc(C)c(Cn2cncn2)cc1CN1CCC(CN)C1 (stereo unspecified) | -11.3%

Row | Compound | cytotoxicity at 10 µM
70 | COCc1cc(N(C)Cc2cc(C(C)(C)C)n[nH]2)ncn1 | -1.15%
71 | CC(=O)c1cccc(-c2c[nH]c(C)n2)c1 | -0.916%
72 | CCOC(=O)N1CCC(Nc2cc(CC)nc3c(C)c(C)nn23)CC1 | 11.8%
73 | COCCCC1(C(=O)O)CCCN(Cc2cc3c(cc2C)OCCO3)C1 (stereo unspecified) | -2.3%
74 | Cc1ccsc1CCNC(=O)CCC1CCCCN1C (stereo unspecified) | -3.13%
75 | COCC(=O)N1C[C@H]2CNC[C@@]2(C(=O)NCc2c(C)noc2C)C1 | 0.753%
76 | O=C(CCNc1ncc2c(n1)CCN2c1ccccc1)N1CCCC1 | 9.5%
77 | CN(Cc1ccc2nonc2c1)C(=O)CCc1cc2n(n1)CCCNC2 | -9.46%
78 | CCc1nc(C)sc1CN1CC[C@](O)(CC)[C@H](O)C1 | -5.61%
79 | CN1CC(c2ccccc2)CC2(CCN(CC(=O)N(C)C)CC2)C1 (stereo unspecified) | -12.5%
80 | Cn1cnnc1C1CCCN(C(=O)NCCn2ccnc2)C1 (stereo unspecified) | -2.74%
81 | CC(C)c1nc(C2CCCN2C(=O)c2cnns2)no1 (stereo unspecified) | -6.8%
82 | O=C(c1ccc2c(c1)CCO2)N1CCN(c2cnccn2)CC1 | -14.4%
83 | CC(C)n1ccc(CN2CCOC(CNc3cccnn3)C2)n1 (stereo unspecified) | -16.6%
84 | Cc1ccn2ncc(C(=O)N3CCCC(n4ccnc4C)C3)c2n1 (stereo unspecified) | -13.6%
85 | CCC(C)(C)NC(=O)Cn1nc(C)nc1-c1ccccc1 | -15.4%
86 | CC(C)Cc1noc(CN2CCCC2c2noc(C3CC3)n2)n1 (stereo unspecified) | -12.9%
87 | O=C(CCn1cncn1)N1CCCC1c1noc(C2CC2)n1 (stereo unspecified) | -23.3%
88 | Fc1cccc(-n2ccc(CN3CCCC3Cn3cccn3)n2)c1 (stereo unspecified) | -13.1%
89 | COc1c(CNCc2ccc(S(C)(=O)=O)cc2)c(C)nn1C | -8.27%
90 | COc1ccc(CCC(=O)N2CCCCC2Cn2cccn2)cc1F (stereo unspecified) | -8.7%
91 | Cc1nc(CN2CCCC(N(C)Cc3nc(C)c(C)o3)C2)no1 (stereo unspecified) | -6.6%
92 | CC(=O)Nc1nc(C(=O)NC(C)c2ccc(F)c(F)c2)cs1 (stereo unspecified) | -5.39%

Row | Compound | cytotoxicity at 10 µM
93 | Cc1ccc(-c2nc(CN3CCn4c(C)nnc4C3)cs2)o1 | -19.2%
94 | O=C(NCC1CCOC1)c1cc(-c2cccc(Cl)c2)on1 (stereo unspecified) | -8.75%
95 | O=C(CN1CCCS1(=O)=O)NCCOc1ccc2c(c1)CCC2 | -2.5%
96 | Cn1cc([C@@H]2CN(S(=O)(=O)c3cccnc3)C[C@H]2N)c2ccncc21 | -0.57%
97 | CCOc1ccc(CNCCCn2ccnc2)cc1Cl | -9.51%
98 | Cc1ccc(CN2Cc3c(C(=O)N4CCCC4)nn(C)c3C2)s1 | -0.704%
99 | O=C1CC2(CCCCN2CC2CC2)CN1c1ccccc1 (stereo unspecified) | 4.86%
100 | Cc1ccc(C(=O)N2CCO[C@H]3[C@H](OCc4ccccn4)CC[C@@H]32)o1 | -148%
101 | Cc1ccc(CN2CCC3(CC2)C(=O)N(CC(C)C)CCN3C)s1 | -3.63%
102 | Cc1cccc(CN2C[C@@H]3CN(C(=O)NC(C)C)C[C@@H]3C2=O)n1 | 2.91%
103 | O=C(CC1CC1)N1CC[C@H]2OCC[C@@]2(COc2ncccc2F)C1 | -134%
104 | Cc1ncsc1CN1C[C@@H](OCC(=O)N(C)C)[C@H]2OCCC[C@H]21 | -139%
105 | O=C(NCc1cccs1)C1CNCC12CCOCC2 (stereo unspecified) | -5.43%
106 | COc1ccc(CN2CC[C@H]3[C@H]2CC(=O)N3Cc2cccc(C)n2)cc1 | 1.2%
107 | COc1ncccc1CN1C[C@@H]2COC[C@]2(COc2ccccn2)C1 | -3.87%
108 | CCOCC(=O)N1C[C@@H]2CC[C@H]1CN(C(=O)c1ccncc1)C2 | 0.0793%
109 | O=C(c1cccnc1)N1C[C@H]2CC[C@@H](C1)N(Cc1ccc(F)cc1Cl)C2 | 1.17%
110 | CCNc1nc2cn(-c3ccc(C)c(C)c3)c(=O)c-2c[nH]1 | 0.255%
111 | CSc1ncccc1C(=O)N1C[C@@H]2CC[C@H]1CN(C(C)=O)C2 | 4.99%
